# Measured values taken from article PMC8562524 (Journal for Immunotherapy of Cancer, 2021).
# Tests used:
# human CD137 = human CD137 (Homo sapiens, UniProt Q07011); assay type: cell-based; details: co-culture with 4T1 cells overexpressing mouse Nectin-4, 6 hours
# MC38-Nectin-4 tumors = assay: Pharmacodynamics in MC38-Nectin-4 tumors; assay type: in vivo, mouse; details: 144 hours
# How it was run: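 C57BL/6J-hCD137 mice bore MC38-Nectin-4 tumors. Tumors were harvested 24, 48, 96 and 144 h after test compound 5 mg/kg at 0 and 24 h. Controls were harvested at 144 h: vehicle, a non-CD137-binding analogue (same schedule), or anti-CD137 agonist antibody 2 mg/kg every 3 days. Tumors were assessed by IHC (mouse CD8) and NanoString mRNA profiling.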
# Sequence of human CD137 (Q07011 24-255): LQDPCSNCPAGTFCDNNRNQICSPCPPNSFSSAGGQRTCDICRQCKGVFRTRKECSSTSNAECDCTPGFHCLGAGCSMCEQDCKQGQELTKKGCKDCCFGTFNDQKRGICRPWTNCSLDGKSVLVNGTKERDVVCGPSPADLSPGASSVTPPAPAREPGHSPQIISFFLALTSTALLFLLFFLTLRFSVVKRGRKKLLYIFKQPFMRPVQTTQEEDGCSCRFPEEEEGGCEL
substance,measurement,setting,value
"anti-CD137 antibody agonist: anti-human 4-1BB therapeutic antibody, urelumab, Creative Biolabs Cat. No. TAB-179",CD137 agonism (reporter activity),human CD137,induced CD137 agonism in a Nectin-4-independent manner
same,reprogramming of the tumor immune microenvironment (mRNA profiling),MC38-Nectin-4 tumors,to lesser extent
same,T cell infiltrates in tumor (CD8 IHC),"MC38-Nectin-4 tumors; BT7480 or NB-BCY 5 mg/kg at 0 and 24 hours, anti-CD137 antibody agonist 2 mg/kg",increased
